Assay outcomes from PubChem.
The list is not random: actives were taken first. Their share in the collection is about 3.6%.
EBNA-1 inhibitor – blocks EBNA-1 binding to DNA | EBNA-1 DNA binding, fluorescence polarization | inhibition, % at 14.8 µM | actives 0.34% (n = 300,000) | AID 1950; in the data active = inhibition above about 28%
DNA FID counter – fluorescent intercalator displacement, NS3 helicase counter-screen; actives 0.17% (n = 290,000); AID 1845; inhibition, % at 7.9 µM; DNA fluorescent intercalator displacement, fluorescence; in the data active = inhibition above about 37%;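 note: higher means more ethidium bromide displaced from hairpin DNA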
NS3 helicase inh – HCV NS3 helicase inhibition. NS3 helicase DNA unwinding, Cy5 molecular beacon fluorescence. inhibition, % at 10.9 µM. actives 0.56% (n = 290,000);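 active = inhibition above the mean of all tested compounds plus 3 SD, set per campaign, cut at about 35% in these data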
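Measured by: Cy5 fluorescence, 0 and 60 min reads / Assay system: NS3 helicase fragment of HCV / Control set: low DMSO, high thioflavine S at 110 µM / Times: 1 h reaction at 25 °C, ATP-initiated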
ZTA counter – blocks Epstein-Barr virus ZTA, an EBNA-1 counter-screen; ZTA-DNA binding, fluorescence polarization; AID 2234; actives 0.15% (n = 320,000); P03206; inhibition, % at 11 µM; in the data active = inhibition above about 33%
Target sequence (P03206 whole entry, looked up): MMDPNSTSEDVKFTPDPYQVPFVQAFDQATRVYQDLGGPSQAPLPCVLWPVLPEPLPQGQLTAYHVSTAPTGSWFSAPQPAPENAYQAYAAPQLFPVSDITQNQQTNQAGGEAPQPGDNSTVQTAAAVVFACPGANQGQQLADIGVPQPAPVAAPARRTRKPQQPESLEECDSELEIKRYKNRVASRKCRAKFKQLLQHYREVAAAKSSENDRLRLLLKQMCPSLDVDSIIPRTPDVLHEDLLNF
FGF22 binding – FGF22 (human) thermal shift binding. Q9HCT0. actives 1.5% (n = 340,000). recombinant FGF22 thermal shift, SYPRO orange fluorescence; percent of sucrose octasulfate shift, DMSO zero. activity (Tm shift, normalised), % at 9.99 µM;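 active = mean Tm shift, scaled 0 neutral to 100 positive control, at about 1.3% or above, every replicate too, limit read from the data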
Target sequence (Q9HCT0 whole entry, looked up): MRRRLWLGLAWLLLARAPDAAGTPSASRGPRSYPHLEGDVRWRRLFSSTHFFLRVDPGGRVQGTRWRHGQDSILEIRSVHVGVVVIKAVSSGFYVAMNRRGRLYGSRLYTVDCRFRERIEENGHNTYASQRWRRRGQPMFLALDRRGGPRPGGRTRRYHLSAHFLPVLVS
NR3A LBD binder – modulators (binders) of human NR3A ligand-binding domain; NR3A LBD differential scanning fluorimetry, Tm shift; 0% = protein alone, 100% = glycine-bound protein; Tm shift relative to glycine control, % at 25 µM; actives 2.5% (n = 340,000);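 active = melting temperature shift of at least 10% of the positive control shift, at one fixed dose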
Of the large screens only hits and unclear results are named; the others gave an inactive call.

O=C(NCCc1c[nH]c2ccccc12)c1ccco1	none
Nc1cc(-c2ccc(OC(F)(F)F)cc2)nn1-c1ccc(Cl)c(Cl)c1	NR3A LBD binder 24
COCCn1c(SCC(=O)Nc2cccc(OC)c2)nnc1-c1ccccc1	NR3A LBD binder 10.5
COc1ccc2c(C=O)cn(C)c2c1	FGF22 binding 43.0
Cc1ccc(NC(=O)c2cc3ccccc3cc2O)cc1	NR3A LBD binder 22
O=C(C[C@H]1CC[C@@H]2[C@H](COC[C@H](O)CN2CC2CCCCC2)O1)NCc1ccc(Cl)cc1	none (no result: EBNA-1 inhibitor, DNA FID counter, NS3 helicase inh, ZTA counter, NR3A LBD binder)
O=C(CSc1nnc(-c2ccccc2O)n1-c1ccccc1)Nc1cccc(C(=O)O)c1	FGF22 binding 43.2
C1CC2CN(c3nc4nonc4nc3N3CCSCC3)CCN2C1 (stereo not given)	FGF22 binding 44
COc1ccc(/C=C2\SC(=S)N(c3cccnc3)C2=O)cc1	none
C/C(=N\OC(=O)c1cccc(C(F)(F)F)c1)c1sc(-c2ccccc2)nc1C	none (no result: FGF22 binding)
C[C@@H]1CN([C@H](C)CO)C(=O)c2cccc(N(C)C)c2O[C@H]1CN(C)Cc1ccc(Cl)c(Cl)c1	none (no result: EBNA-1 inhibitor, DNA FID counter, NS3 helicase inh, ZTA counter, NR3A LBD binder)
CC(=O)Nc1ccc2c(c1)CCc1ccccc1-2	NR3A LBD binder 10.1
Cc1nc(NC(=O)/C=C/c2ccccc2)sc1C(=O)Nc1ccccc1	NR3A LBD binder 21 (no result: FGF22 binding)
Cc1ccc(NC(=O)CC2S/C(=N/N=C/c3c[nH]c4ccccc34)NC2=O)cc1 (stereo not given)	NR3A LBD binder 11 (no result: FGF22 binding)
O=C(NCc1ccccc1)C(c1ccccc1)N(C(=O)c1csnn1)c1ccccc1 (stereo not given)	FGF22 binding 43
COc1ccc(-c2cnc3c(c2)C(=O)N([C@@H](C)CO)C[C@@H](C)[C@@H](CN(C)C(=O)CN(C)C)O3)cc1	none (no result: EBNA-1 inhibitor, DNA FID counter, NS3 helicase inh, ZTA counter, NR3A LBD binder)
C=C(C)COc1ccc(-c2n[nH]c(C)c2-c2ccc(Br)cc2)c(O)c1	NR3A LBD binder 32 (no result: FGF22 binding)
C[C@@H]1CCCCO[C@H](CN(C)C(=O)CCCN(C)C)[C@@H](C)CN([C@H](C)CO)C(=O)c2cc(NC(=O)Cc3ccccc3)ccc2O1	none (no result: EBNA-1 inhibitor, DNA FID counter, NS3 helicase inh, ZTA counter, NR3A LBD binder)
O=C(CCc1c[nH]c2ccccc12)Nc1ccc(Nc2ccncc2)cc1	none (no result: EBNA-1 inhibitor, DNA FID counter, NS3 helicase inh, ZTA counter, NR3A LBD binder)
O=C(O)c1cc(Cl)ccc1-c1ccc(/C=C/c2cc(C(F)(F)F)[nH]c(=O)n2)o1	EBNA-1 inhibitor 43.3, ZTA counter 52.6
CCCOC(=O)c1ccc(Oc2cn[nH]c2-c2ccc(OC)cc2O)cc1	NR3A LBD binder 17 (no result: FGF22 binding)
Cc1ccc(S(=O)(=O)N2CCOCC2)cc1NC(=O)c1cc2c(s1)CCC2	none (no result: FGF22 binding)
CO[C@@H]1CN(C)C(=O)c2cc(NC(=O)Nc3ccc(C(F)(F)F)cc3)ccc2OC[C@@H](C)NC[C@@H]1C	none (no result: EBNA-1 inhibitor, DNA FID counter, NS3 helicase inh, ZTA counter, NR3A LBD binder)
COc1cc([N+](=O)[O-])ccc1NC(=O)Nc1nc2c(s1)CCCC2	NR3A LBD binder 11
Cc1cc(Nc2cccc(Cl)c2)nc(-c2ccccc2O)n1	NR3A LBD binder 37
CCN(CC)c1ccc(C=C2C(=O)OC(c3ccccc3)OC2=O)cc1 (stereo not given)	NR3A LBD binder 31.6
O=C(Nc1ccc(Cl)cc1)c1ccc2ncsc2c1	NR3A LBD binder 23.9
O=C(/C=C/Nc1cccc(F)c1)c1ccco1	NR3A LBD binder 28 (no result: FGF22 binding)
O=C(CCc1c[nH]c2ccccc12)Nc1ccc(Nc2ccccc2)cc1	FGF22 binding 1.4 (no result: EBNA-1 inhibitor, DNA FID counter, NS3 helicase inh, ZTA counter, NR3A LBD binder)
CCC(=O)Nc1ccc2nc(SCC(=O)N3CCOCC3)sc2c1	none
Cc1ccc(NS(=O)(=O)c2cc(NC(=O)c3cc4c(s3)CCCC4)ccc2C)c(C)c1	NR3A LBD binder 24.7 (no result: FGF22 binding)
O=C(CC(Nc1ccccc1)C(=O)O)c1ccccc1 (stereo not given)	NR3A LBD binder 36 (no result: DNA FID counter, NS3 helicase inh, FGF22 binding)
O=C(Nc1ccc(-c2nc3ccccc3[nH]2)cc1)c1c(F)c(F)c(F)c(F)c1F	NR3A LBD binder 16.2
C[C@@H]1CN([C@@H](C)CO)C(=O)c2cc(C3=CCCC3)cnc2O[C@@H]1CN(C)C(=O)C1CCOCC1	none (no result: EBNA-1 inhibitor, DNA FID counter, NS3 helicase inh, ZTA counter, NR3A LBD binder)
O=[N+]([O-])c1cc(-c2cnc3ccccc3n2)ccc1Oc1ccc(Cl)cc1	none
C[C@H]1CCCCO[C@H](CN(C)C(=O)c2ccccc2)[C@@H](C)CN([C@@H](C)CO)C(=O)c2cc(NC(=O)Nc3ccc(F)cc3)ccc2O1	none (no result: EBNA-1 inhibitor, DNA FID counter, NS3 helicase inh, ZTA counter, NR3A LBD binder)
Clc1ccc(/C=N\Nc2ccccc2)cc1	NR3A LBD binder 10.5
O=[N+]([O-])c1cc(C(F)(F)F)ccc1NCCNC(=S)Nc1ccc(Cl)cc1	NR3A LBD binder 15
COc1ccc(OC)c(NC(=O)c2cc3n(n2)C(C(F)(F)F)CC(c2ccc4c(c2)OCO4)N3)c1 (stereo not given)	none (no result: FGF22 binding)
COc1cc([N+](=O)[O-])c(OC)cc1Nc1ccccc1C(=O)O	none (no result: EBNA-1 inhibitor, DNA FID counter, NS3 helicase inh, ZTA counter, NR3A LBD binder)
COc1ccc(CN=Cc2c(C(F)(F)F)[nH][nH]c2=O)cc1	none (no result: FGF22 binding)
COc1cccc(-c2ccc(C3[C@@H]4CN(S(=O)(=O)Cc5ccccc5)C[C@H]3N4)cc2)c1 (stereo not given in full)	none (no result: EBNA-1 inhibitor, DNA FID counter, NS3 helicase inh, ZTA counter, NR3A LBD binder)
CCC(=O)N1[C@@H]2Cn3c(cccc3=O)[C@H]1[C@@H](C(=O)NCc1ccc(F)cc1)[C@@H]2CO	none (no result: EBNA-1 inhibitor, DNA FID counter, NS3 helicase inh, ZTA counter, NR3A LBD binder)
COC(=O)/C(=C\c1ccc(O)cc1)c1nc2ccccc2[nH]1	FGF22 binding 43.5
O=C1NC2(CCCCC2)C(=O)N1CCS(=O)(=O)Oc1ccccc1	NR3A LBD binder 12.2 (no result: FGF22 binding)
O=C(Nc1cccc(Cl)c1)c1ccc2ncsc2c1	NR3A LBD binder 33.8
CC(C)NC(=O)N(C)C[C@@H]1Oc2ccc(NC(=O)Nc3cccc4ccccc34)cc2C(=O)N([C@@H](C)CO)C[C@@H]1C	none (no result: EBNA-1 inhibitor, DNA FID counter, NS3 helicase inh, ZTA counter, NR3A LBD binder)
O=C(Nc1cn(-c2ccccc2)nc1-c1ccc(Cl)cc1)c1ccccc1	none (no result: FGF22 binding)
Oc1ccc(CCNc2c3ccccc3nc3ccccc23)cc1O	DNA FID counter 39
CCOC(=O)c1c(-c2ccc(C)cc2)csc1NC(=O)C1CCCO1 (stereo not given)	NR3A LBD binder 10 (no result: FGF22 binding)
CCCC/C(O)=C1\C(=O)CC(C)(C)CC1=Nc1ccccc1OC	none
C[C@@H]1CN([C@@H](C)CO)C(=O)c2cc(NS(=O)(=O)c3ccc(F)cc3)ccc2O[C@@H]1CN(C)Cc1ccncc1	none (no result: EBNA-1 inhibitor, DNA FID counter, NS3 helicase inh, ZTA counter, NR3A LBD binder)
Cc1ccc(N/N=C/c2ccncc2)cc1	none
O=C(/C=C/c1cc([N+](=O)[O-])ccc1OC(F)F)Nc1cccc2ccccc12	NR3A LBD binder 13
O=C(Nc1cc(Br)ccc1O)c1cnn2c(C(F)F)cc(C3CC3)nc12	NR3A LBD binder 14.3
Cc1c(C(=O)N/N=C/c2ccc(O)c(Br)c2)sc(N)c1C#N	NR3A LBD binder 14 (no result: FGF22 binding)
